Reference: ChEMBL document CHEMBL1158829, “Oxygenated pimarane diterpenes from Kaempferia marginata” (J Nat Prod, 2005)
Values after ≈ are worked out from the molar mass of the structure shown.

Experiments:
[1] = test system: Mycobacterium tuberculosis; experiment: Antitubercular activity against Mycobacterium tuberculosis H37Ra after 4 days by microplate alamar blue assay; type: functional; conditions: 96 h
Summary of the method: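 Mycobacterium tuberculosis H37Ra tested by Microplate Alamar Blue Assay, reporting minimum inhibitory concentration (MIC). Rifampicin, kanamycin and isoniazid were the positive controls.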

Plasmodium falciparum = experiment: Antimalarial activity against multidrug-resistant Plasmodium falciparum K1 after 42 hrs by [3H]hypoxanthine uptake; type: functional, organism-based
Summary of the method: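 Plasmodium falciparum K1 (multidrug-resistant) was kept in continuous culture. In vitro activity was quantified with a microculture radioisotope technique.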

Candida albicans = experiment: Antifungal activity against Candida albicans ATCC 90028 by XTT assay; type: functional, organism-based
Summary of the method: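 Candida albicans ATCC 90028 tested by a tetrazolium/formazan colorimetric method, with IC50 as the read-out. Amphotericin B served as the positive control and DMSO as the negative control.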

| Compound | MIC [1] [µg/mL] | IC50 (Plasmodium falciparum) [µg/mL] | IC50 (Candida albicans) [µg/mL] |
| --- | --- | --- | --- |
| C=C[C@]1(C)C=C2CC[C@]3(C)[C@](C)(CCC[C@]3(C)O)[C@@]2(C)CC1 | 25 (≈ 82.6 µM) |  |  |
| C=C[C@]1(C)C=C2C(=O)C[C@H]3C(C)(C)C[C@H](O)[C@H](O)[C@]3(C)[C@H]2CC1 | > 100 |  |  |
| C=C[C@]1(C)C=C2CC[C@]3(C)[C@](C)(CC[C@H](C(C)=O)[C@]3(C)O)[C@@]2(C)CC1 | 50 (≈ 145 µM) |  |  |
| C=C[C@]1(C)C=C2CC[C@H]3C(C)(C)CC[C@H](O)[C@]3(C)[C@H]2[C@H](O)C1 |  | 3.2 (≈ 10.5 µM) |  |
| C=C[C@]1(C)C=C2CC[C@H]3C(C)(C)C[C@H](O)[C@H](O)[C@]3(C)[C@H]2[C@H](O)C1 | > 100 | 8.8 (≈ 27.5 µM) | 17.5 (≈ 54.6 µM) |
| C=C[C@]1(C)C=C2[C@H](O)C[C@H]3C(C)(C)CC[C@H](O)[C@]3(C)[C@H]2[C@H](O)C1 | > 100 |  |  |
